Assay results published in paper PMC3873039 (Anti-Cancer Agents in Medicinal Chemistry, 2013).

Assays:
CCRF-CEM [1] = experiment: NucView caspase 3 activity assay by flow cytometry; format: cell-based, human; conditions: 24 h
Outline: (§1)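 Seeded at 0.5 x 10⁶ cells/well and treated 24 h, with series of 0–50 or 0–250 µM depending on compound. Normalized to vehicle (0% apoptosis). Mean ± STD, three independent experiments in triplicate. One-way ANOVA/Tukey, p<0.05. AP50 = concentration giving 50% apoptotic cells.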

U937 [2] = experiment: Hoechst 33342 nuclear morphological analysis of apoptosis; format: cell-based; conditions: Homo sapiens, U-937, 24 h, read-out: AP50 (50% induction of apoptosis), Hoechst 33342 staining (Hoe)
Outline: (§2)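 Seeded at 0.5 x 10⁶ cells/well in 12-well plates and treated 24 h. Cells were pelleted (400 g, 5 min, 4 °C), washed in PBS, fixed in 4% paraformaldehyde, cytospun, air-dried, then stained with 10 μg/ml Hoechst 33342 for 10 min in the dark. Fluorescence microscopy: 200 cells counted, scored by condensed/intense nuclei, shrinkage, blebbing and apoptotic bodies. % apoptotic nuclei calculated. AP50 = concentration giving 50% apoptotic cells.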

MOLT-3 [3] = experiment: as above; format: cell-based; conditions: Homo sapiens, MOLT-3, 24 h, read-out: AP50 (50% induction of apoptosis), Hoechst 33342 staining (Hoe)
Outline: as §2

CCRF-CEM [4] = experiment: Cell cycle analysis, propidium iodide flow cytometry; format: cell-based, human; conditions: IC50 dose, 24 h, vehicle control G0/G1 = 41.9%
Outline: (§3)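 Seeded at 0.5 x 10^6 cells per well in 12-well plates and treated 24 h at the IC50 concentration of each test compound from CellTiter-Glo. Cells were pelleted (400 g, 5 min), PBS-washed and fixed in 80% ethanol overnight at -20 °C. Staining used 50 µg/mL PI plus RNase overnight at 4 °C.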

MOLT-3 [5] = experiment: CellTiter-Glo luminescent cell viability assay; format: cell-based, human; conditions: MOLT-3, 24 h, doses 0, 2, 10, 50, 250, 500 µM, p<0.05
Outline: (§4)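 Cells grown in RPMI 1640 with 10% FBS, 1.5 mM L-glutamine and penicillin/streptomycin at 37 °C, 5% CO2. Seeded at 2.5 x 10³ cells/well and exposed 24 h to ethanol-dissolved test compound (0, 2, 10, 50, 250, 500 µM) with 0.1% ethanol vehicle. ATP luminescence normalized to vehicle (100%). IC50 taken from linear regression. Lowest significant dose set by one-way ANOVA/Tukey, p<0.05. Triplicates, three independent experiments.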

THP-1 [6] = experiment: NucView caspase 3 activity assay by flow cytometry; format: cell-based, human
Outline: as §1

K562 [7] = experiment: CellTiter-Glo luminescent cell viability assay; format: cell-based, human; conditions: K562, 24 h, doses 0, 2, 10, 50, 250, 500 µM, p<0.05
Outline: as §4

U937 [8] = experiment: CellTiter-Glo luminescent cell viability assay; format: cell-based, human; conditions: U937, 24 h, doses 0, 2, 10, 50, 250, 500 µM, p<0.05
Outline: as §4

KG1a [9] = experiment: Hoechst 33342 nuclear morphological analysis of apoptosis; format: cell-based; conditions: Homo sapiens, KG-1a, 24 h, read-out: AP50 (50% induction of apoptosis), Hoechst 33342 staining (Hoe)
Outline: as §2

K562 [10] = experiment: NucView caspase 3 activity assay by flow cytometry; format: cell-based, human
Outline: as §1

[11] = test system: non-tumor progenitor cells (CD34+); experiment: Cell cycle analysis, propidium iodide flow cytometry; format: cell-based; conditions: 24 h, within the IC50 ranges used to treat the leukemic cell lines
THP-1 [12] = experiment: Cell cycle analysis, propidium iodide flow cytometry; format: cell-based, human; conditions: THP-1, IC50 dose, 24 h; vehicle control G0/G1 = 42.3%
Outline: as §3

JURKAT [13] = experiment: Hoechst 33342 nuclear morphological analysis of apoptosis; format: cell-based; conditions: Homo sapiens, 24 h, read-out: AP50 (50% induction of apoptosis), Hoechst 33342 staining (Hoe)
Outline: as §2

non-tumor cells (CD34+) = experiment: NucView caspase 3 activity assay by flow cytometry; format: cell-based; conditions: 24 h
HL60 [14] = experiment: Hoechst 33342 nuclear morphological analysis of apoptosis; format: cell-based; conditions: Homo sapiens, HL-60, 24 h, read-out: AP50 (50% induction of apoptosis), Hoechst 33342 staining (Hoe)
Outline: as §2

KG1a [15] = experiment: Cell cycle analysis, propidium iodide flow cytometry; format: cell-based, human; conditions: IC50 dose, 24 h, vehicle control G2/M = 18.7%
Outline: as §3

JURKAT [16] = experiment: NucView caspase 3 activity assay by flow cytometry; format: cell-based, human; conditions: 24 h
Outline: as §1

HL60 [17] = experiment: NucView caspase 3 activity assay by flow cytometry; format: cell-based, human
Outline: as §1

U937 [18] = experiment: Cell cycle analysis, propidium iodide flow cytometry; format: cell-based, human; conditions: U937, IC50 dose, 24 h; vehicle control G0/G1 = 44.03%
Outline: as §3

K562 [19] = experiment: as above; format: cell-based, human; conditions: K562, IC50 dose, 24 h; vehicle control G2/M = 13.6%
Outline: as §3

THP-1 [20] = experiment: Hoechst 33342 nuclear morphological analysis of apoptosis; format: cell-based; conditions: Homo sapiens, THP-1, 24 h, read-out: AP50 (50% induction of apoptosis), Hoechst 33342 staining (Hoe)
Outline: as §2

KG1a [21] = experiment: CellTiter-Glo luminescent cell viability assay; format: cell-based, human; conditions: 24 h
Outline: as §4

KG1a [22] = experiment: NucView caspase 3 activity assay by flow cytometry; format: cell-based, human; conditions: 24 h
Outline: as §1

K562 [23] = experiment: Hoechst 33342 nuclear morphological analysis of apoptosis; format: cell-based; conditions: Homo sapiens, K562, 24 h, read-out: AP50 (50% induction of apoptosis), Hoechst 33342 staining (Hoe)
Outline: as §2

## C(=C\c1ccccc1)/c1ccccc1 [Trans-Stilbene, Trans-stilbene]
CCRF-CEM [1]; Homo sapiens, read-out: AP50 (50% induction of apoptosis), Caspase 3 activity assay (C3)
  EC50: > 500 µM
CCRF-CEM [1]; caspase 3 activity, p<0.05
  The lowest dose of polyphenols at which there was a significant induction of apoptosis compared to the vehicle control: 50 µM
U937 [2]
  EC50: 225 µM
MOLT-3 [3]
  EC50: 400 µM
CCRF-CEM [4]
  Percentage of cells in G0/G1 phase of cell cycle (significant accumulation): G0/G1 =49.1%
MOLT-3 [5]
  The lowest dose of polyphenols at which there was a significant inhibition of cell proliferation compared to the vehicle control: 50 µM
THP-1 [6]; Homo sapiens, THP-1, 24 h, read-out: AP50 (50% induction of apoptosis), Caspase 3 activity assay (C3)
  EC50: > 500 µM
THP-1 [6]; THP-1, caspase 3 activity, 24 h, p<0.05
  The lowest dose of polyphenols at which there was a significant induction of apoptosis compared to the vehicle control: 250 µM
K562 [7]
  The lowest dose of polyphenols at which there was a significant inhibition of cell proliferation compared to the vehicle control: 50 µM
U937 [8]
  The lowest dose of polyphenols at which there was a significant inhibition of cell proliferation compared to the vehicle control: 50 µM
KG1a [9]
  EC50: 360 µM
K562 [10]; Homo sapiens, K562, 24 h, read-out: AP50 (50% induction of apoptosis), Caspase 3 activity assay (C3)
  EC50: > 500 µM
K562 [10]; K562, caspase 3 activity, 24 h, p<0.05
  The lowest dose of polyphenols at which there was a significant induction of apoptosis compared to the vehicle control: 50 µM
[11]
  Cell cycle arrest in non-tumour control cells: No Arrest ≤500µM
THP-1 [12]
  Percentage of cells in G0/G1 phase of cell cycle (significant accumulation): G0/G1 =53%
JURKAT [13]
  EC50: 310 µM
non-tumor cells (CD34+); read-out: AP50 (50% induction of apoptosis), Caspase 3 activity assay (C3)
  EC50: > 500 µM
non-tumor cells (CD34+); CD34+ non-tumour control cells, caspase 3 activity, p<0.05
  The lowest dose of polyphenols at which there was a significant induction of apoptosis compared to the vehicle control: 250 µM
HL60 [14]
  EC50: 50 µM
KG1a [15]
  Percentage of cells in G2/M phase of cell cycle (significant accumulation): G2/M =23.7%
JURKAT [16]; Homo sapiens, Jurkat, read-out: AP50 (50% induction of apoptosis), Caspase 3 activity assay (C3)
  EC50: 250 µM
JURKAT [16]; JURKAT, caspase 3 activity, p<0.05
  The lowest dose of polyphenols at which there was a significant induction of apoptosis compared to the vehicle control: 50 µM
HL60 [17]; HL60, caspase 3 activity, 24 h, p<0.05
  The lowest dose of polyphenols at which there was a significant induction of apoptosis compared to the vehicle control: 50 µM
HL60 [17]; Homo sapiens, HL-60, 24 h, read-out: AP50 (50% induction of apoptosis), Caspase 3 activity assay (C3)
  EC50: 40 µM
U937 [18]
  Percentage of cells in G0/G1 phase of cell cycle (significant accumulation): G0/G1 =62%
K562 [19]
  Percentage of cells in G2/M phase of cell cycle (significant accumulation): G2/M =24.5%
THP-1 [20]
  EC50: > 500 µM
KG1a [21]; Homo sapiens, KG-1a, read-out: IC50 (50% inhibition of cellular proliferation)
  IC50: 250 µM
KG1a [21]; KG1a, doses 0, 2, 10, 50, 250, 500 µM, p<0.05
  The lowest dose of polyphenols at which there was a significant inhibition of cell proliferation compared to the vehicle control: 50 µM
KG1a [22]; Homo sapiens, KG-1a, read-out: AP50 (50% induction of apoptosis), Caspase 3 activity assay (C3)
  EC50: > 500 µM
KG1a [22]; KG1a, caspase 3 activity, p<0.05
  The lowest dose of polyphenols at which there was a significant induction of apoptosis compared to the vehicle control: 50 µM
K562 [23]
  EC50: 460 µM
